Results reported in ChEMBL document CHEMBL3286392, “Iron chelators in photodynamic therapy revisited: synergistic effect by novel highly active thiosemicarbazones” (ACS Med Chem Lett, 2014).
The source made the active and inactive calls. No cut-off for these calls is given here.

Legend:
[1] = test system: HeLa; assay: Dark cytotoxicity against human HeLa cells after 72 hrs by MTT assay; type: cell-based
[2] = Ratio of IC50 for p53-deficient human HCT116 cells to IC50 for human Raji cells; type: cell-based; conditions: hct-116
[3] = test system: NHDF; assay: Dark cytotoxicity against human NHDF cells after 72 hrs by MTT assay; type: cell-based
[4] = test system: HCT-116; assay: Dark cytotoxicity against human HCT116 cells expressing wild type p53 after 96 hrs by MTT assay; type: cell-based; conditions: HCT-116, 96 h
[5] = test system: HCT-116; assay: Photocytotoxicity against human HCT116 cells expressing wild type p53 incubated for 24 hrs followed by light irradiation measured after 24 hrs by MTS assay in presence of ALA and FeCl3; type: functional, cell-based
[6] = test system: HCT-116; assay: Photocytotoxicity against human HCT116 cells expressing wild type p53 assessed as combination index incubated for 24 hrs followed by light irradiation measured after 24 hrs by MTS assay in presence of ALA; type: functional
Outline: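 HCT 116+/+ cells were treated with TSC at a range of concentrations plus ALA held at 1 mM. PpIX was irradiated at varied light doses, with doses increased in constant ratio. CI was calculated by the Chou–Talalay method as the summed doses in the combination divided by the dose of each therapy alone giving the same cytotoxic effect.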

[7] = test system: HCT-116; assay: Induction of ROS generation in human HCT116 cells expressing wild type p53 at 1.6 nM after 24 hrs by spectrophotometry; type: functional, cell-based
[8] = test system: Raji; assay: Dark cytotoxicity against human Raji cells after 72 hrs by MTT assay; type: cell-based
[9] = test system: HCT-116; assay: Cytotoxicity against human HCT116 cells expressing wild type p53 assessed as cell death at 50 uM; type: cell-based; conditions: hct-116, 50 µM
[10] = test system: HCT-116; assay: Dark cytotoxicity against p53-deficient human HCT116 cells after 96 hrs by MTT assay; type: cell-based; conditions: HCT-116, 96 h
[11] = test system: HCT-116; assay: Induction of ROS generation in human HCT116 cells expressing wild type p53 at 8 nM after 24 hrs by spectrophotometry; type: functional, cell-based
[12] = Ratio of IC50 for human HCT116 cells expressing wild type p53 to IC50 for human NHDF cells; type: cell-based, HCT-116; conditions: HCT116 cells expressing wild type p53 and NHDF cells, read-out: Ratio IC50
[13] = test system: HCT-116; assay: Induction of 5-aminolevulinic acid-induced cellular PpIX formation in human HCT116 cells expressing wild type p53 at 50 uM by fluorescence plate reader analysis; type: functional, cell-based
[14] = test system: HCT-116; assay: Induction of ROS generation in human HCT116 cells expressing wild type p53 at 4 uM after 24 hrs by spectrophotometry; type: functional, cell-based

Compound | IC50 [1] | Ratio IC50 [2] | IC50 [3] | IC50 [4] | Activity [5] | CI [6] | Activity [7] | IC50 [8] | Activity [9] | IC50 [10] | Activity [11] | selectivity ratio [12] | Activity [13] | Activity [14]
S=C(NN=C(c1ccccn1)c1ccccn1)N1CCN(c2ccccc2)CC1 | 570 nM | 2.4 | 1.73 nM | 0.81 nM | Active | 0.47 | Active | 0.32 nM | Toxic | 0.76 nM | – | – | – | –
Oc1cccc2ccc(/C=N/NC(=S)N3CCOCC3)nc12 | 176 nM | – | > 10000 nM | 3.84 nM | Active | 0.08 | – | 21.2 nM | Toxic | 16.8 nM | Active | 2770 | – | –
CC(=O)N(O)CCCCCNC(=O)CCC(=O)N(O)CCCCCNC(=O)CCC(=O)N(O)CCCCCN [DEFEROXAMINE] | – | – | – | > 200000 nM | Active | 1.01 | – | – | – | > 200000 nM | – | – | inactive | –
CN(C)C(=S)N/N=C/c1c(O)ccc2cccnc12 | – | – | > 20000 nM | > 20000 nM | Active | 6.08 | – | – | – | > 20000 nM | – | – | inactive | –
NC(=S)N/N=C/c1ncccc1N [TRIAPINE] | – | – | – | 1230 nM | Active | 0.85 | – | – | – | – | – | – | – | Active
CCN1CCN(C(=S)N/N=C/c2ccccc2O)CC1 | > 20000 nM | – | > 20000 nM | > 20000 nM | Active | 0.95 | – | > 10000 nM | – | > 20000 nM | – | – | inactive | –
